What was measured:
MCF7 [1] = assay: Cytotoxicity against human MCF7 cells after 72 hrs by MTT assay; assay type: functional; conditions: MCF7, 72 h
Outline: (§1)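 Cells seeded per well: Hep-G2 1×10⁴, HT-29 4×10³, K-562 4×10³, MCF-7 1.2×10⁴, MCF-10A 7×10³, PC-3 2×10³. MCF-10A were grown in supplemented MEBM at 37 °C, 5% CO₂. Five concentrations were tested between 0.01 and 100, with 72 h exposure. Formazan was read by A590. GI₅₀ was taken relative to untreated controls, from at least three independent experiments.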

HT-29 [2] = assay: Cytotoxicity against human HT-29 cells after 72 hrs by MTT assay; assay type: functional; conditions: HT-29, 72 h; for CC50: read-out: LC50 (the source's name); outline: as §1
K562 = assay: Cytotoxicity against human K562 cells after 72 hrs by MTT assay; assay type: functional; conditions: K562, 72 h; for CC50: read-out: LC50 (the source's name); outline: as §1
HepG2 = assay: Cytotoxicity against human HepG2 cells after 72 hrs by MTT assay; assay type: functional; conditions: HepG2, 72 h; for CC50: read-out: LC50 (the source's name); outline: as §1
PC-3 [3] = assay: Cytotoxicity against human PC3 cells after 72 hrs by MTT assay; assay type: functional; conditions: PC-3, 72 h; for CC50: read-out: LC50 (the source's name); outline: as §1
[4] = Cytotoxicity against human MCF10A cells after 72 hrs by MTT assay; assay type: cell-based, MCF-10A; conditions: for GI50 at 72 h: MCF10A cells; for LC50 / TGI: mcf-10a, 72 h; outline: as §1
PC-3 [5] = assay: Cytotoxicity against human PC3 cells after 72 hrs by CV method; assay type: functional; conditions: PC-3, 72 h
Outline: (§2)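 Crystal violet check of the MTT data: eight concentrations between 0.01 and 100, with 72 h exposure. Cells were fixed in 4% formaldehyde for at least 20 min, then stained with 0.1% crystal violet for 30 min. GI₅₀ is the concentration halving growth relative to untreated controls.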

HT-29 [6] = assay: Cytotoxicity against human HT-29 cells after 72 hrs by CV method; assay type: functional; conditions: HT-29, 72 h; outline: as §2
MCF7 [7] = assay: Induction of apoptosis in human MCF7 cells assessed as apoptotic cells at 15 uM after 48 hrs by TUNEL assay; assay type: functional
Outline: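 TUNEL (Apo-Direct) on MCF-7 cells treated with compound or vehicle, with camptothecin as positive control. Cells were fixed in paraformaldehyde and then ethanol, labelled with FITC-dUTP for 1 h at 37 °C, counterstained with PI/RNase, and analysed by flow cytometry. Read-out is % apoptotic cells, mean ± SEM of three independent experiments in duplicate wells.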

MCF7 [8] = assay: Induction of apoptosis in human MCF7 cells assessed as accumulation at subG1 phase at 15 uM after 24 hrs by DNA flow cytometric assay; assay type: functional
Outline: (§3)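 Exponentially growing MCF-7 cells were given compound or vehicle, with camptothecin as positive control. Cells were fixed in 1% paraformaldehyde in PBS pH 7.4 on ice for 1 h, then in 70% ethanol at −20 °C for 30 min. They were stained with PI/RNase for 30 min at RT in the dark. DNA content was measured by flow cytometry as % of total cells. Mean ± SEM of three independent experiments, duplicate wells.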

MCF7 [9] = assay: Induction of apoptosis in human MCF7 cells assessed as accumulation at G0/G1 phase at 15 uM after 24 hrs by DNA flow cytometric assay; assay type: functional; outline: as §3
MCF7 [10] = assay: Induction of apoptosis in human MCF7 cells assessed as accumulation at S phase at 15 uM after 24 hrs by DNA flow cytometric assay; assay type: functional; outline: as §3
MCF7 [11] = assay: Induction of apoptosis in human MCF7 cells assessed as accumulation at G2/M phase at 15 uM after 24 hrs by DNA flow cytometric assay; assay type: functional; outline: as §3
MCF7 [12] = assay: Induction of apoptosis in human MCF7 cells assessed as accumulation at subG1 phase at 15 uM after 48 hrs by DNA flow cytometric assay; assay type: functional; outline: as §3
MCF7 [13] = assay: Induction of apoptosis in human MCF7 cells assessed as accumulation at G0/G1 phase at 15 uM after 48 hrs by DNA flow cytometric assay; assay type: functional; outline: as §3
MCF7 [14] = assay: Induction of apoptosis in human MCF7 cells assessed as accumulation at S phase at 15 uM after 48 hrs by DNA flow cytometric assay; assay type: functional; outline: as §3
MCF7 [15] = assay: Induction of apoptosis in human MCF7 cells assessed as accumulation at G2/M phase at 15 uM after 48 hrs by DNA flow cytometric assay; assay type: functional; outline: as §3

Structure (SMILES)	GI50 (MCF7 [1]) [nM]	LC50 (MCF7 [1]) [µM]	TGI (MCF7 [1]) [µM]	GI50 (HT-29 [2]) [nM]	TGI (HT-29 [2]) [µM]	CC50 (HT-29 [2]) [µM]	GI50 (K562) [µM]	TGI (K562) [µM]	CC50 (K562) [µM]	GI50 (HepG2) [µM]	TGI (HepG2) [µM]	CC50 (HepG2) [µM]	GI50 (PC-3 [3]) [µM]	TGI (PC-3 [3]) [µM]	CC50 (PC-3 [3]) [µM]	GI50 at 72 h [4] [µM]	LC50 [4] [µM]	TGI [4] [µM]	GI50 (PC-3 [5]) [µM]	GI50 (HT-29 [6]) [µM]	other results
C[Se]/C(=N\C(=O)c1csc([N+](=O)[O-])c1)NC(=O)c1csc([N+](=O)[O-])c1	0.76	> 100	28.1	0.63	> 100	> 100	4.98	> 100	> 100	0.62	1.55	10	0.1	7.09	> 100	1.95	7.53	4.74	0.11	7.1	
C[Se]/C(=N\C(=O)c1sccc1Cl)NC(=O)c1sccc1Cl	300	> 100	31.2	4.9	> 100	> 100	4.81	28.5	90	0.69	4.02	8.67	0.97	7.03	> 100	3.16	7.82	5.49	0.24	0.0059	
C[Se]/C(=N\C(=O)c1cc(-c2ccccc2)nc2ccccc12)NC(=O)c1cc(-c2ccccc2)nc2ccccc12	490	> 100	7.52	460	90.7	90.7	5.8	30.6	73	4.54	10.1	65.4	3.97	40.2	> 100	0.71	76.9	20.05	3.72	0.85	
C[Se]/C(=N\C(=O)c1ccno1)NC(=O)c1ccno1	0.09	> 100	57.5	0.79	> 100	> 100	0.87	45.6	> 100	0.51	9.35	> 100	0.09	39.3	> 100	2.89	63.94	15.41	0.03	4.9	
C[Se]/C(=N\C(=O)c1ccco1)NC(=O)c1ccco1	30	> 100	88.9	0.05	> 100	> 100	8.78	> 100	> 100	0.76	8.66	> 100	0.36	56.7	> 100	5.94	98.07	40.16	0.16	1	
C[Se]/C(=N\C(=O)c1cnc2ccccc2c1)NC(=O)c1cnc2ccccc2c1	660	60.7	8.03	200	> 100	> 100	3.8	29.9	74.8	4.16	23.7	87.8	2.33	43.6	> 100	20.3	83.86	52.1	1.42	0.46	Activity (MCF7 [7]): 27.19%; Activity (MCF7 [8]): 10.29%; Activity (MCF7 [9]): 73.06%; Activity (MCF7 [10]): 8.1%; Activity (MCF7 [11]): 7.21%; Activity (MCF7 [12]): 11.34%; Activity (MCF7 [13]): 32.87%; Activity (MCF7 [14]): 32.68%; Activity (MCF7 [15]): 19.97%
CS/C(=N\C(=O)c1csc([N+](=O)[O-])c1)NC(=O)c1csc([N+](=O)[O-])c1	44600	> 100	78.1	51800	> 100	> 100	56.9	98.7	> 100	63.4	> 100	> 100	41.5	82.5	> 100	1.55	75.14	21.35			
O=C(/N=C(/NC(=O)c1cc2ccccc2s1)[Se]Cc1ccccc1)c1cc2ccccc2s1	37900	87.9	62.9	6510	> 100	> 100	14.9	42.8	70.6	21	49	77	30.5	58.4	86.3	37.9	87.9	62.92			

Reference: ChEMBL document CHEMBL1649384, “Synthesis and antiproliferative activity of novel symmetrical alkylthio- and alkylseleno-imidocarbamates” (Eur J Med Chem, 2011)
